From ChEMBL document CHEMBL4311935, “Synthesis and antitumor activity of fluorouracil - oleanolic acid/ursolic acid/glycyrrhetinic acid conjugates” (Medchemcomm, 2019)
Activity calls are given as the source filed them. The rule behind the calls is not given here.

Key:
A549 [1] = assay: Induction of cell cycle arrest in human A549 cells assessed as accumulation at G2 phase at 15 uM after 48 hrs by RNase/propidium iodide staining based flow cytometry analysis (reference value: 5.14 %); assay type: functional
How it was run: (§1)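 A549 cells were grown in dishes for 24 h, then treated at 0, 10, 15 or 20 μM for 48 h. Cells were washed in cold PBS, fixed in cold 75% ethanol and held at −20 °C for 36 h. They were then treated with RNase A (100 μg mL–1) for 30 min and stained with propidium iodide (1 mg mL–1 stock) for 10 min in the dark before flow cytometry.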

K562 = assay: Cytotoxicity against human K562 cells assessed as cell growth inhibition after 48 hrs by MTT assay; assay type: functional, cell-based; conditions: K562, 48 h
A549 [2] = assay: Induction of apoptosis in human A549 cells assessed as early apoptotic cells at 15 uM after 48 hrs by AnnexinV-FITC/propidium iodide staining based flow cytometry analysis (reference value: 0.99 %); assay type: functional
A549 [3] = assay: Induction of apoptosis in human A549 cells assessed as activation of caspase-3 at 15 uM using FITC-DEVD-FMK as substrate after 48 hrs by flow cytometric analysis (reference value: 5.99 %); assay type: functional
A549 [4] = assay: Induction of cell cycle arrest in human A549 cells assessed as accumulation at G1 phase at 20 uM after 48 hrs by RNase/propidium iodide staining based flow cytometry analysis (reference value: 70.63 %); assay type: functional; how it was run: as §1
A549 [5] = assay: Induction of apoptosis in human A549 cells assessed as stimulation of ROS generation at 25 uM after 48 hrs by DCFH-DA staining-based flow cytometric analysis (reference value: 42.5 %); assay type: functional
A549 [6] = assay: Induction of apoptosis in human A549 cells assessed as late apoptotic cells at 10 uM after 48 hrs by AnnexinV-FITC/propidium iodide staining based flow cytometry analysis (reference value: 4.19 %); assay type: functional
A549 [7] = assay: Induction of apoptosis in human A549 cells assessed as late apoptotic cells at 20 uM after 48 hrs by AnnexinV-FITC/propidium iodide staining based flow cytometry analysis (reference value: 4.19 %); assay type: functional
NCI/ADR-RES = assay: Cytotoxicity against human MCF7/ADR cells assessed as cell growth inhibition after 48 hrs by MTT assay; assay type: functional, cell-based
A549 [8] = assay: Induction of cell cycle arrest in human A549 cells assessed as accumulation at G2 phase at 10 uM after 48 hrs by RNase/propidium iodide staining based flow cytometry analysis (reference value: 5.14 %); assay type: functional; how it was run: as §1
A549 [9] = assay: Induction of cell cycle arrest in human A549 cells assessed as accumulation at S phase at 10 uM after 48 hrs by RNase/propidium iodide staining based flow cytometry analysis (reference value: 24.23 %); assay type: functional; how it was run: as §1
A549 [10] = assay: Induction of cell cycle arrest in human A549 cells assessed as accumulation at G1 phase at 15 uM after 48 hrs by RNase/propidium iodide staining based flow cytometry analysis (reference value: 70.63 %); assay type: functional; how it was run: as §1
A549 [11] = assay: Induction of cell cycle arrest in human A549 cells assessed as accumulation at G2 phase at 20 uM after 48 hrs by RNase/propidium iodide staining based flow cytometry analysis (reference value: 5.14 %); assay type: functional; how it was run: as §1
Bel-7402 = assay: Cytotoxicity against human Bel7402 cells assessed as cell growth inhibition after 48 hrs by MTT assay; assay type: functional, cell-based; conditions: Bel-7402, 48 h
A549 [12] = assay: Induction of apoptosis in human A549 cells assessed as activation of caspase-3 at 20 uM using FITC-DEVD-FMK as substrate after 48 hrs by flow cytometric analysis (reference value: 5.99 %); assay type: functional
A549 [13] = assay: Induction of apoptosis in human A549 cells assessed as early apoptotic cells at 20 uM after 48 hrs by AnnexinV-FITC/propidium iodide staining based flow cytometry analysis (reference value: 0.99 %); assay type: functional
A549 [14] = assay: Induction of apoptosis in human A549 cells assessed as stimulation of intracellular calcium influx by measuring fluorescence intensity at 10 to 15 uM after 48 hrs by Fluo-3/AM probe based flow cytometry analysis; assay type: functional, cell-based
How it was run: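 Cells were seeded in six-well plates for 24 h, then treated at 0, 10 or 15 μM for 48 h. They were harvested, washed three times in serum-free RPMI 1640 and loaded with Fluo-3 AM (0.5 μM) for 60 min. After two washes and resuspension in serum-free medium, fluorescence was measured immediately by flow cytometry.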

A549 [15] = assay: Induction of apoptosis in human A549 cells assessed as stimulation of ROS generation at 20 uM after 48 hrs by DCFH-DA staining-based flow cytometric analysis (reference value: 42.5 %); assay type: functional
A549 [16] = assay: Induction of apoptosis in human A549 cells assessed as activation of caspase-3 at 10 uM using FITC-DEVD-FMK as substrate after 48 hrs by flow cytometric analysis (reference value: 5.99 %); assay type: functional
A549 [17] = assay: Induction of cell cycle arrest in human A549 cells assessed as accumulation at S phase at 15 uM after 48 hrs by RNase/propidium iodide staining based flow cytometry analysis (reference value: 24.23 %); assay type: functional; how it was run: as §1
Bel7402/5-FU = assay: Cytotoxicity against human Bel7402/5-FU cells assessed as cell growth inhibition after 48 hrs by MTT assay; assay type: functional, cell-based
A549 [18] = assay: Induction of apoptosis in human A549 cells assessed as activation of caspase-8 at 20 uM using FITC-DEVD-FMK as substrate after 48 hrs by flow cytometric analysis (reference value: 9.76 %); assay type: functional
A549 [19] = assay: Induction of apoptosis in human A549 cells assessed as early apoptotic cells at 10 uM after 48 hrs by AnnexinV-FITC/propidium iodide staining based flow cytometry analysis (reference value: 0.99 %); assay type: functional
A549 [20] = assay: Induction of cell cycle arrest in human A549 cells assessed as accumulation at G1 phase at 10 uM after 48 hrs by RNase/propidium iodide staining based flow cytometry analysis (reference value: 70.63 %); assay type: functional; how it was run: as §1
MCF7 = assay: Cytotoxicity against human MCF7 cells assessed as cell growth inhibition after 48 hrs by MTT assay; assay type: functional, cell-based; conditions: MCF7, 48 h
L02 = assay: Cytotoxicity against human LO2 cells assessed as cell growth inhibition after 48 hrs by MTT assay; assay type: cell-based; conditions: L02, 48 h
A549 [21] = assay: Induction of apoptosis in human A549 cells assessed as activation of caspase-8 at 15 uM using FITC-DEVD-FMK as substrate after 48 hrs by flow cytometric analysis (reference value: 9.76 %); assay type: functional
K562/Adr = assay: Cytotoxicity against human K562/ADR cells assessed as cell growth inhibition after 48 hrs by MTT assay; assay type: functional, cell-based
A549 [22] = assay: Cytotoxicity against human A549 cells assessed as cell growth inhibition after 48 hrs by MTT assay; assay type: functional, cell-based; conditions: A549, 48 h
A549 [23] = assay: Induction of apoptosis in human A549 cells assessed as activation of caspase-8 at 10 uM using FITC-DEVD-FMK as substrate after 48 hrs by flow cytometric analysis (reference value: 9.76 %); assay type: functional
A549 [24] = assay: Induction of cell cycle arrest in human A549 cells assessed as accumulation at S phase at 20 uM after 48 hrs by RNase/propidium iodide staining based flow cytometry analysis (reference value: 24.23 %); assay type: functional; how it was run: as §1
A549 [25] = assay: Induction of apoptosis in human A549 cells assessed as late apoptotic cells at 15 uM after 48 hrs by AnnexinV-FITC/propidium iodide staining based flow cytometry analysis (reference value: 4.19 %); assay type: functional
A549/TR = assay: Cytotoxicity against human A549/T cells assessed as cell growth inhibition after 48 hrs by MTT assay; assay type: functional, cell-based

`CC1(C)[C@@H](O)CC[C@]2(C)[C@H]3C(=O)C=C4[C@@H]5C[C@@](C)(C(=O)OCCCCCCCCn6cc(F)c(=O)[nH]c6=O)CC[C@]5(C)CC[C@@]4(C)[C@]3(C)CC[C@@H]12` gave an Activity (A549 [1]) of 4.27%, an IC50 (K562) of 9.8 µM and an Activity (A549 [2]) of 2.71%. The Activity (A549 [3]) was 50.9%, the Activity (A549 [4]) was 92.18% and the Activity (A549 [5]) was 34.9%. It also gave an Activity (A549 [6]) of 5.43%, an Activity (A549 [7]) of 46.4% and an IC50 (NCI/ADR-RES) of 23.4 µM. For the same molecule, the Activity (A549 [8]) was 5.58%, the Activity (A549 [9]) was 20.81% and the Activity (A549 [10]) was 76.07%. The Activity (A549 [11]) was 2.81%, the IC50 (Bel-7402) was 21 µM and the Activity (A549 [12]) was 64.7%. For the same molecule, the Activity (A549 [13]) was 3.5%, the Activity (A549 [14]) was “Active” and the Activity (A549 [15]) was 40.5%. It also gave an Activity (A549 [16]) of 24.5%, an Activity (A549 [17]) of 19.66% and an IC50 (Bel7402/5-FU) of 19.8 µM. It also gave an Activity (A549 [18]) of 32.4%, an Activity (A549 [19]) of 1.61% and an Activity (A549 [20]) of 73.61%. The IC50 (MCF7) was 12.9 µM, the IC50 (L02) was 20.9 µM and the Activity (A549 [21]) was 12.7%. The IC50 (K562/Adr) was 27 µM, the IC50 (A549 [22]) was 15.7 µM and the Activity (A549 [23]) was 9.26%. For the same molecule, the Activity (A549 [24]) was 5.01%, the Activity (A549 [25]) was 31.91% and the IC50 (A549/TR) was 20.7 µM.
